Active and inactive are the calls of the source.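 How the source made its calls: active means mean inhibition of serotonin release over both replicates above 50%; inactive means mean inhibition at or below 50%.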

The values that follow come from PubChem BioAssay AID2656 (Broad Institute, 2010).

The subject of this assay is Human washed platelets, SFLLRN-induced 14C-serotonin release. As to the kind of experiment: blockers of platelet serotonin release via PAR1 – cell-based, 14C-serotonin release, radioactive, mechanism study for platelet granule secretion inhibitor project, late-stage follow-up (AID 2656). The settings on record: at 10 µM; hits give high values. Put shortly: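 Material: washed platelets preloaded with 14C-serotonin / Input: 2x10^8 platelets/mL / Medium: HEPES-Tyrodes buffer for resuspended platelets / Reagent: SFLLRN peptide 5 µM plus imipramine 5 µM blocking reuptake / Dosing: single compound dose of 10 µM / Timing: compound pre-incubation 15 min, SFLLRN stimulation 15 min / Technique: beta scintillation counting of supernatant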

For the compound `COC(=O)c1ccccc1NC(=O)Nc1ccc2c(c1)OCO2`, the inhibition was 15.4% (inactive).
For `COc1ccc(C(=O)Nc2ccc(N3CCOCC3)cc2)cc1OC` the value was 9.3% (inactive).
Under `CCOc1ccc2nc(NCCO)[nH]c2c1` stands 9.75% (inactive); under `COC(=O)c1nn(-c2ccc3c(c2)CCN3C(C)=O)cc1O`, 12.8% (inactive); under `COc1cc2c(cc1OC)-c1cc(Nc3ccccc3C)nc(=O)n1CC2`, 94.8%.
For `O=C(Oc1ccc(Cl)cc1)c1ccc(COC(=O)c2cnccn2)cc1` the value was 0.5% (inactive).
In the case of `CC(=O)Oc1ccc(-c2nc(-c3cccnc3)no2)cc1`, the inhibition is -5.2% (inactive).

In general, inhibition refers to the drop in the measured response relative to a control, in per cent.
